The source of these data is ChEMBL document CHEMBL1142891, “Lead discovery and optimization of T-type calcium channel blockers” (Bioorg Med Chem, 2007).

Common to all, as to type: cell-based
In assay [1] the target is T1, Voltage-dependent T-type calcium channel subunit alpha-1G (Homo sapiens, UniProt O43497). The experiment in a line: Inhibition of T type calcium channel subunit alpha1G expressed in HEK293 cells assessed as effect on KCl-induced increase in intracellular calcium level at 10 uM by FDSS assay. The method in brief: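 HEK293 cells stably co-expressing α1G and Kir2.1 were plated at 40,000 cells/well and used the next day. Loaded 60 min at room temperature with 5 µM fluo3/AM plus 0.001% Pluronic F-127 in HEPES buffer (1.8 mM CaCl2, pH 7.4). Depolarized with 70 mM KCl in buffer containing 10 mM CaCl2; the rise in intracellular Ca2+ was read by fluorescence.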
T1 sequence (O43497 whole entry): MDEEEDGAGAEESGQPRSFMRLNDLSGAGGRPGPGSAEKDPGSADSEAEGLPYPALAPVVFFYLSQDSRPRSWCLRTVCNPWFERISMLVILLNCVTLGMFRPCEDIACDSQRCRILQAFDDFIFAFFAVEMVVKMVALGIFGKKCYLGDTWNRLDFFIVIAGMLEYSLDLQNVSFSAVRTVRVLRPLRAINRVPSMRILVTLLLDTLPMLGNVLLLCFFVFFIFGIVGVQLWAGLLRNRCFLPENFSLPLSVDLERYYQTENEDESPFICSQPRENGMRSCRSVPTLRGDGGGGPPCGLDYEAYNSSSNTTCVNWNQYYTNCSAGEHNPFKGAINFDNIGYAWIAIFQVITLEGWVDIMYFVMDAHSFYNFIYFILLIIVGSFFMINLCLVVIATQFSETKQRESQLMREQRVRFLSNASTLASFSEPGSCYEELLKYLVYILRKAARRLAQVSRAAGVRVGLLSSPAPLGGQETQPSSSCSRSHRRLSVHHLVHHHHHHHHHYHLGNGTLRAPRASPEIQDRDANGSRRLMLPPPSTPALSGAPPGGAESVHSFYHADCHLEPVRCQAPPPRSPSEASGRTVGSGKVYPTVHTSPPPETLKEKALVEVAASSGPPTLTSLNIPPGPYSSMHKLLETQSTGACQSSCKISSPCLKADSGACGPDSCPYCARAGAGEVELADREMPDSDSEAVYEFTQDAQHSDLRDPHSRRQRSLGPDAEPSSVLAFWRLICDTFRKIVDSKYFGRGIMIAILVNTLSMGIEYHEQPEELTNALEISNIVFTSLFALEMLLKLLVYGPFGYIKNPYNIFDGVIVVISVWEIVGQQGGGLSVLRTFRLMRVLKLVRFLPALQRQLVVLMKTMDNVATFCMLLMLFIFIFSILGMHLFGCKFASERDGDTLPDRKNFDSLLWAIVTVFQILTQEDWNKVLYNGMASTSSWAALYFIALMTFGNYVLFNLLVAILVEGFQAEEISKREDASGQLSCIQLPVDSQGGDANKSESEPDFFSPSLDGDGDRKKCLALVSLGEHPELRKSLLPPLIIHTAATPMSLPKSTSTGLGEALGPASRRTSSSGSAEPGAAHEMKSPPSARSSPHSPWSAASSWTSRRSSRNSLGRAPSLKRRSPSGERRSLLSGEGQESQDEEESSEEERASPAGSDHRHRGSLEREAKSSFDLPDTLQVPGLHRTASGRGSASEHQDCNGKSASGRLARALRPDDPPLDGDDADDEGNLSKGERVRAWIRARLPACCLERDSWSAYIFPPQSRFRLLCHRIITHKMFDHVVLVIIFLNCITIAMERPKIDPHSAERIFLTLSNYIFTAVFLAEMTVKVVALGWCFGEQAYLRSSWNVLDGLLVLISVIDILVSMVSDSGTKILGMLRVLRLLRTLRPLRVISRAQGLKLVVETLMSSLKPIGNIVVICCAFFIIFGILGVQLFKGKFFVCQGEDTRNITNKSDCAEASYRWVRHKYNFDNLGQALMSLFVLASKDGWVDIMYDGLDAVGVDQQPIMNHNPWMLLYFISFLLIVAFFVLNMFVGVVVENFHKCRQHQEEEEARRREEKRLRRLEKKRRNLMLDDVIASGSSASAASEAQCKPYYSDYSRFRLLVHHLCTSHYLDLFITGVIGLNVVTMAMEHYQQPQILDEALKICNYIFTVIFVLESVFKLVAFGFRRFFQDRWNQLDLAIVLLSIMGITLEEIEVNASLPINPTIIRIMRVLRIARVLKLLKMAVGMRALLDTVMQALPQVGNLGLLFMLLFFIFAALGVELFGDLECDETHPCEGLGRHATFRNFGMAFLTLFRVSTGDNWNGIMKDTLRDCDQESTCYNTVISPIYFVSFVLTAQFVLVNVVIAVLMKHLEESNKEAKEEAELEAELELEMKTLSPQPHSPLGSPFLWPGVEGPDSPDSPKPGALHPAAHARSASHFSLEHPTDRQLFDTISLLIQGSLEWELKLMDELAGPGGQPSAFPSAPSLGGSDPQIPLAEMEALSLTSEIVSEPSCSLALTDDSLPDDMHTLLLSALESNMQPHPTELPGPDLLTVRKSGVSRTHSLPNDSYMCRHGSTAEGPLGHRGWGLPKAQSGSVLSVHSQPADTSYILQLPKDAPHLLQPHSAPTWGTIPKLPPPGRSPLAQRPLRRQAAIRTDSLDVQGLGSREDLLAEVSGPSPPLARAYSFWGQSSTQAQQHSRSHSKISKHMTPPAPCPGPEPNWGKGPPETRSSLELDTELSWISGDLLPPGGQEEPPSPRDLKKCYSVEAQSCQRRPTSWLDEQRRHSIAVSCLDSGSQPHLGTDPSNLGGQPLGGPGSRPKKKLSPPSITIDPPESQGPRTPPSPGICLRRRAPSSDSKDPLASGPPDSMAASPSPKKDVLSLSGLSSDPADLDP

For assay [2], the target named is T1, Voltage-dependent T-type calcium channel subunit alpha-1G. The experiment in a line: Inhibition of T type calcium channel subunit alpha-1G expressed in HEK293 cells assessed as effect on T-type calcium currents by patch clamp method. The method in brief:
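Whole-cell patch clamp on HEK293 cells expressing α1G. Electrodes of 3-4 MΩ held internal solution (mM): 130 KCl, 11 EGTA, 5 Mg-ATP, 10 HEPES, pH 7.4. External solution (mM): 140 NaCl, 2 CaCl2, 10 HEPES, 10 glucose, pH 7.4. Currents evoked every 15 s by a 50 ms step from -100 to -30 mV. Read-out was peak current; IC50 from dose-response fits.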

Assay [3] has the same target. The experiment in a line: Inhibition of T type calcium channel subunit alpha-1G expressed in HEK293 cells assessed as effect on T-type calcium currents at 10 uM by patch clamp method.

Turning to `O=C(CCN1CCN(Cc2cccc(Cl)c2)CC1)Nc1ccc(F)cc1F`, the inhibition in assay [1] was 34.7%. For `O=C(CCCN1CCN(Cc2c(F)cccc2Cl)CC1)Nc1ccc(Cl)cc1Cl`, the IC50 in assay [2] turned out to be 2.4 µM. Moreover, the inhibition in assay [1] amounted to 49.6%; in assay [3] it was 89.6%. As for `O=C(CCCN1CCN(c2ccccc2Cl)CC1)Nc1ccc(F)cc1F`, the inhibition in assay [1] turned out to be 42%.

With `O=C(CCCN1CCN(Cc2ccc(Cl)cc2)CC1)Nc1ccc(F)cc1F`, the inhibition in assay [1] turned out to be 48%. Still for that read-out and setting: the result for `O=C(CCCN1CCN(Cc2c(F)cccc2Cl)CC1)Nc1ccc(F)cc1F` reads 38.9%. On to `O=C(CCCCN1CCN(Cc2ccc(Cl)cc2)CC1)N1CCN(c2ccccc2)CC1`, for which the IC50 in assay [2] worked out at 3.4 µM. For the same compound, the figures for the inhibition in assay [1] and in assay [3] were 50.4% and 79.7%, respectively. The like results for `COc1ccccc1N1CCN(CCCC(=O)Nc2ccc(Cl)cc2)CC1` were, in that order, 2.61 µM, 51.8% and 84.3%. Taken in the same sequence, the figures for `O=C(CCCN1CCN(Cc2ccc3c(c2)OCO3)CC1)Nc1ccc(Cl)cc1` were 2.73 µM, 33.4% and 81.9%. `O=C(CCCN1CCN(c2ccccc2Cl)CC1)Nc1cc(Cl)c(Cl)c(Cl)c1`: in assay [1], the inhibition is 13.6%. Same read-out and setting: the result for `O=C(CCN1CCN(Cc2ccccc2)CC1)Nc1ccc(F)cc1F` reads 21.1%. Same read-out and setting: the result for `COc1cccc(N2CCN(CCC(=O)Nc3ccc(F)cc3F)CC2)c1` reads 29.5%. For the compound `O=C(CCCN1CCN(Cc2ccc(Cl)c(Cl)c2)CC1)Nc1ccc(Cl)cc1Cl`, the IC50 in assay [2] came out at 0.75 µM. The figures for the inhibition in assay [1] and in assay [3] were 47.6% and 94.4%, respectively. `O=C(CN1CCN(C(=O)CCCCN2CCN(Cc3ccc(Cl)cc3)CC2)CC1)Nc1ccccc1Cl`: the inhibition in assay [1] amounted to 26.2%.

In the case of `O=C(CCCN1CCN(c2ccccc2)CC1)Nc1ccc(Cl)cc1Cl`, the half-maximal inhibitory concentration (IC50) in assay [2] was determined as 4.21 µM. For the same compound, the results for the inhibition in assay [1] and in assay [3] were 38.5% and 76.2%, respectively. As for `O=C(CCCN1CCN(c2ccccc2F)CC1)Nc1ccc(Cl)cc1Cl`, in assay [1], the inhibition stood at 27.4%. For `O=C(CCCCN1CCN(Cc2ccc(Cl)cc2)CC1)N1CCN(c2ccccc2F)CC1`, the IC50 in assay [2] is 1.81 µM. In addition, the inhibition in assay [1] was found to be 48.3%; in assay [3], 89.7%. As to `COc1ccccc1N1CCN(CCC(=O)Nc2ccc(F)cc2F)CC1`, the inhibition in assay [1] worked out at 37.1%. `O=C(CCCN1CCN(Cc2ccc3c(c2)OCO3)CC1)Nc1ccc(Cl)cc1Cl`: in assay [2], the IC50 turned out to be 1.67 µM. For the same compound, the inhibition in assay [1] is 49.8%; in assay [3], 88.1%. `O=C(CN1CCN(C(=O)CCCCN2CCN(Cc3cccc(Cl)c3)CC2)CC1)Nc1ccccc1Cl`: in assay [1], the inhibition turned out to be 40.9%. For the compound `O=C(CCN1CCN(Cc2ccc(Cl)cc2)CC1)Nc1ccc(F)cc1F`, the inhibition in assay [1] is 33.2%. Same read-out and setting: for `O=C(CCCN1CCN(c2ccc(F)cc2)CC1)Nc1ccc(F)cc1F` the value was 38.1%. The same measure, in the same setting: the result for `COc1ccccc1N1CCN(CCCC(=O)Nc2cc(Cl)c(Cl)c(Cl)c2)CC1` reads 33.7%. For `O=C(CCN1CCN(c2ccccc2Cl)CC1)Nc1ccc(F)cc1F`, the inhibition in assay [1] was found to be 28.4%. As to `O=C(CCCCN1CCN(c2cccc(Cl)c2)CC1)Nc1ccccc1Cl`, the IC50 in assay [2] was determined as 1.91 µM. The inhibition in assay [1] was 54%; in assay [3], 93.2%. For the compound `O=C(CCCN1CCN(Cc2c(F)cccc2Cl)CC1)Nc1cc(Cl)c(Cl)c(Cl)c1`, the inhibition in assay [1] was 35.1%. Still for that read-out and setting: for `N#Cc1ccccc1N1CCN(CCCCC(=O)N2CCN(CC(=O)Nc3ccccc3Cl)CC2)CC1` the value was 7.38%. Consider `COc1cccc(N2CCN(CCCC(=O)Nc3ccc(Cl)cc3)CC2)c1`, for which the IC50 in assay [2] is 2.78 µM. Moreover, the inhibition came out at 40.6% in assay [1] and 84.1% in assay [3]. In the case of `O=C(CCCN1CCN(c2cccc(Cl)c2)CC1)Nc1ccc(F)cc1F`, the inhibition in assay [1] came to 51%. For the compound `O=C(CCCN1CCN(Cc2ccc(Cl)cc2)CC1)Nc1ccc(Cl)cc1`, the IC50 in assay [2] was 0.37 µM. Further, the inhibition in assay [1] worked out at 33.6%; in assay [3] it was 92.6%. Consider `O=C(CCCN1CCN(c2ccc(F)cc2)CC1)Nc1cc(Cl)c(Cl)c(Cl)c1`, for which the inhibition in assay [1] worked out at 20.7%. On the same count and under the same terms, the result for `O=C(CCCN1CCN(Cc2ccccc2)CC1)Nc1ccc(F)cc1F` reads 23.2%. As for `O=C(CCCCN1CCN(Cc2ccc(Cl)c(Cl)c2)CC1)N1CCN(c2ccccc2)CC1`, the IC50 in assay [2] came to 2.91 µM. Moreover, the inhibition is 56.2% in assay [1] and 73.8% in assay [3]. With `O=C(CCCN1CCN(Cc2cccc(Cl)c2)CC1)Nc1ccc(F)cc1F`, the inhibition in assay [1] amounted to 30.2%. On to `O=C(CCN1CCN(c2ccccc2F)CC1)Nc1ccc(F)cc1F`, for which the inhibition in assay [1] came out at 30.3%. The same measure, in the same setting: the result for `COc1cccc(N2CCN(CCCC(=O)Nc3ccc(F)cc3F)CC2)c1` reads 40.6%; that for `O=C(CCCN1CCN(Cc2cccc(Cl)c2)CC1)Nc1cc(Cl)c(Cl)c(Cl)c1`, 37%. The same measure, in the same setting: the result for `O=C(CN1CCN(C(=O)CCCCN2CCN(c3ccc(F)cc3)CC2)CC1)Nc1ccccc1Cl` reads 34.9%. Take `O=C(CCCN1CCN(Cc2cccc(Cl)c2)CC1)Nc1ccc(Cl)cc1`: the IC50 in assay [2] was found to be 1.8 µM. Further, the inhibition in assay [1] stood at 38.3%; in assay [3] it was 92.4%. For `O=C(CCN1CCN(c2ccccc2)CC1)Nc1ccc(F)cc1F`, the inhibition in assay [1] turned out to be 33.2%. For `O=C(CCCN1CCN(Cc2ccccc2)CC1)Nc1cc(Cl)c(Cl)c(Cl)c1`, the inhibition in assay [1] was 49.4%. For `O=C(CCCN1CCN(c2ccc(Cl)cc2)CC1)Nc1ccc(Cl)cc1`, in assay [2], the IC50 was 2.64 µM. Besides, the inhibition in assay [1] amounted to 48.3%; in assay [3] it was 94.6%. With `O=C(CN1CCN(C(=O)CCCCN2CCN(Cc3ccccc3)CC2)CC1)Nc1ccccc1Cl`, in assay [1], the inhibition amounted to 15.9%.

Consider `O=C(CCCN1CCN(Cc2ccccc2)CC1)Nc1ccc(Cl)cc1Cl`, for which the IC50 in assay [2] amounted to 3.14 µM. Also, the inhibition was found to be 44.9% in assay [1] and 79.3% in assay [3]. Taken in the same sequence, the figures for `O=C(CCCN1CCN(Cc2ccccc2)CC1)Nc1ccc(Cl)cc1` were 3.52 µM, 30.8% and 78%. Regarding `O=C(CCN1CCN(c2cccc(Cl)c2)CC1)Nc1ccc(F)cc1F`, the inhibition in assay [1] was 26.4%.

Take `CCN1CCN(CCCCC(=O)N2CCN(CC(=O)Nc3cccc(C)c3)CC2)CC1`: the inhibition in assay [1] was -1.36%. With `O=C(CCCN1CCN(Cc2ccc(Cl)cc2)CC1)Nc1ccc(Cl)cc1Cl`, the IC50 in assay [2] is 0.28 µM. Besides, the inhibition in assay [1] is 61.3%; in assay [3], 91.1%.

`COc1ccccc1N1CCN(CCCC(=O)Nc2ccc(Cl)cc2Cl)CC1`: the 50% inhibitory concentration (IC50) in assay [2] is 3.34 µM. In addition, the inhibition in assay [1] turned out to be 42.7%; in assay [3], 79.1%.

With `O=C(CCCN1CCN(c2cccc(Cl)c2)CC1)Nc1cc(Cl)c(Cl)c(Cl)c1`, the inhibition in assay [1] stood at 16.8%.

Regarding `O=C(CCCN1CCN(c2ccccc2)CC1)Nc1cc(Cl)c(Cl)c(Cl)c1`, the inhibition in assay [1] was found to be 38.3%. The same measure, in the same setting: for `COc1cccc(N2CCN(CCCCC(=O)N3CCN(CC(=O)Nc4ccccc4Cl)CC3)CC2)c1` the value was 26.1%. As for `O=C(CCCCN1CCN(Cc2cccc(Cl)c2)CC1)N1CCN(c2ccccc2F)CC1`, the IC50 in assay [2] stood at 2.44 µM. Further, the inhibition came out at 48.8% in assay [1] and 87.1% in assay [3]. On to `O=C(CCN1CCN(c2ccc(F)cc2)CC1)Nc1ccc(F)cc1F`, for which the inhibition in assay [1] amounted to 29.7%. In the case of `O=C(CN1CCN(C(=O)CCCCN2CCN(c3ccccc3F)CC2)CC1)Nc1ccccc1Cl`, the inhibition in assay [1] is 22.1%. With `O=C(CCCN1CCN(c2ccc(F)cc2)CC1)Nc1ccc(Cl)cc1`, the IC50 in assay [2] is 3.49 µM. Also, the inhibition in assay [1] is 32.5%; in assay [3] it was 76.1%. For the compound `O=C(CCN1CCN(Cc2ccc(Cl)c(Cl)c2)CC1)Nc1ccc(F)cc1F`, in assay [1], the inhibition came out at 34.6%. In the case of `O=C(CCCN1CCN(c2cccc(Cl)c2)CC1)Nc1ccc(Cl)cc1Cl`, the IC50 in assay [2] was 1.01 µM. For the same compound, the values for the inhibition in assay [1] and in assay [3] were 38.1% and 95.4%, respectively. In the case of `O=C(CCCN1CCN(Cc2ccc(Cl)cc2)CC1)Nc1cc(Cl)c(Cl)c(Cl)c1`, the inhibition in assay [1] is 27.5%. As to `O=C(CCCN1CCN(Cc2c(F)cccc2Cl)CC1)Nc1ccc(Cl)cc1`, the IC50 in assay [2] was 3.27 µM. The values for the inhibition in assay [1] and in assay [3] were 39.8% and 72.8%, respectively. As to `O=C(CN1CCN(C(=O)CCCCN2CCN(c3ccccc3)CC2)CC1)Nc1ccccc1Cl`, the inhibition in assay [1] was determined as 25.2%. The same measure, in the same setting: the result for `COc1cccc(N2CCN(CCCC(=O)Nc3cc(Cl)c(Cl)c(Cl)c3)CC2)c1` reads 21.6%. Turning to `O=C(CCCN1CCN(Cc2cccc(Cl)c2)CC1)Nc1ccc(Cl)cc1Cl`, the IC50 in assay [2] came to 1.48 µM. Further, the inhibition in assay [1] was 50.8%; in assay [3], 87.3%.

For the compound `O=C(CCCN1CCN(c2ccccc2F)CC1)Nc1ccc(F)cc1F`, the inhibition in assay [1] turned out to be 32.2%. The same measure, in the same setting: the result for `O=C(CCCN1CCN(c2ccccc2F)CC1)Nc1cc(Cl)c(Cl)c(Cl)c1` reads 20.1%. On the same count and under the same terms, the result for `O=C(CCN1CCN(Cc2c(F)cccc2Cl)CC1)Nc1ccc(F)cc1F` reads 29.7%.

For `O=C(CCCN1CCN(c2ccccc2)CC1)Nc1ccc(F)cc1F`, the inhibition in assay [1] turned out to be 36.8%. Same read-out and setting: the result for `O=C(CCCN1CCN(Cc2ccc(Cl)c(Cl)c2)CC1)Nc1ccc(F)cc1F` reads 59.9%.

On to `COc1ccccc1N1CCN(CCCC(=O)Nc2ccc(F)cc2F)CC1`, for which the inhibition in assay [1] stood at 33%.
